This note sets out measurements from PubChem BioAssay.

Experiment [1] is described as follows: S. cerevisiae growth inhibition in permissive medium (OD615), pilot counter-assay for S. cerevisiae lifespan shortening project, permissive growth control (AID 705;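 active = growth inhibition above 25% in both replicates, a cutoff set 3 SD above the mean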). As to conditions: OD615, 24 h, at 10 µM, stronger effect = higher value. The essentials: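 System: Engineered DeaD yeast | Buffer or medium: SC raffinose/galactose permissive medium | Doses: 10 µM single dose, 0.25% DMSO | Times: 24 h exposure, 30 °C | Measured by: OD615 turbidity read | Read-out: Yeast growth inhibition indicated by reduced 24 h OD615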

The nature of experiment [2]: S. cerevisiae growth inhibition in restrictive medium, OD615, pilot screen, restrictive growth control, yeast lifespan reduction project (AID 706;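 active = growth inhibition above a set limit, 3 SD over mean compound inhibition, in both replicates, cut at about 43% in these data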;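 note: modified DeaD lifespan yeast strain shifted to restrictive glucose medium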). Conditions: OD615, 48 h, at 10 µM, stronger effect = higher value. The essentials: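 Assay system: engineered S. cerevisiae DeaD strain; Buffer or medium: CSMM-D glucose medium; Dosing: 10 µM compound, 0.25% DMSO; Times: cell pre-growth 4 h, compound exposure 48 h, 30 °C; Detection: absorbance (optical density) measured at 615 nm.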

The nature of experiment [3]: doxorubicin toxicity protection in MRP-1 cells – H69AR cells, CellTiter-Glo, duplicate, MRP-1 activator project, pilot screen (AID 807;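 active = viability increase at or above a cutoff of the median across tested compounds plus 3 SD, cut at about 8.5% in these data, passing the limit was not always enough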;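 note: compound pretreatment 18-22 h then 72 h combined with doxorubicin; 0% = doxorubicin alone and 100% = vehicle without doxorubicin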). As to conditions: H69AR viability with doxorubicin, CellTiter-Glo luminescence; at 10 µM; stronger effect = higher value. Background: ATP-based viability assays read luminescence as a measure of living cells.
The nature of experiment [4]: viability of HCT116 without oncogenic beta-catenin – human colon tumor cells, pilot screen (AID 823).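 Note: 0% = wells killed by 20 µM Hyamine and 100% = untreated DMSO cell wells.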 As to conditions: HCT116 beta-catenin knockout viability, CellTiter-Glo, 60 h; at 10 µM; stronger effect = lower value.
Experiment [5] in a line: viability of PTEN-null HCT116 cells – cell-based, HCT116 clonal line, CellTiter-Glo, pilot screen (AID 824;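 active = viability at or below 27.92% in each of two runs, the all-compound median minus 4 SD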;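 note: 0% = 20 µM Hyamine control and 100% = vehicle cell control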). As to conditions: HCT116 PTEN-deleted viability, 60 h, at 10 µM, stronger effect = lower value.
A short description of experiment [6]: RAM pathway blockade in budding yeast – dse1pr::URA3 reporter, 5-FOA selection, pilot screen (AID 869;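 active = inhibition over a set limit, the all-compound mean plus 3 SD, in both replicate runs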;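 note: 0% = DMSO wells with no growth and 100% = 10 µM 1-NA-PP1 with full growth; RAM network block rescues cells from 5-FOA so hits raise OD615 growth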). Conditions: S. cerevisiae dse1pr::URA3 5-FOA growth, OD615, 2 d; at 10 µM; stronger effect = higher value; strain carries analog-sensitive mutant Cbk1 kinase.
A short description of experiment [7]: RAM signaling pathway blockade in yeast – S. cerevisiae, Pdr1DBD-CYC8 efflux-inhibited sensitized strain, primary screen (AID 1298;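 active = RAM network inhibition above 8.4% in each of two replicates, 3 SD over the compound average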;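 note: 0% = DMSO untreated cells without growth and 100% = 10 µM 1-NA-PP1 full growth; higher means more yeast growth rescued from 5-FOA killing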). As to conditions: S. cerevisiae cbk1-as DSE1-URA3 strain, 5-FOA growth OD615, 2 d; at 50 µM; stronger effect = higher value.

Unmarked numbers belong to inactive results. Records with an inconclusive call do not appear. The source made the active and inactive calls.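 Rule for the calls, unless noted: active = cell viability at or below a set limit in both duplicate runs, the limit being the all-compound median minus 4 SD (cut at about 23% in these data, passing the limit was not always enough); inconclusive = no clear call, values can overlap the other calls; inactive = the rest.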

What is called viability is a read-out of living cells in per cent, often relative to untreated cells. The inhibition is the drop in the measured response relative to a control, in per cent.

With `COc1ccc(CCNc2oc(-c3ccc(C)cc3)nc2C#N)cc1OC`, the growth inhibition in experiment [1] is -10.8%; in experiment [2], -13.3%. Further, in experiment [3], the viability increase is -0.33%. Moreover, the results for the viability in experiment [4] and in experiment [5] were 95.8% and 104%, respectively. The inhibition in experiment [6] was 0.67%. Moreover, the RAM network inhibition in experiment [7] was -0.47%.

On to `ON1C(c2ccc(Cl)cc2Cl)N(O)[C@H]2CCCC[C@H]21` (stereo partly drawn), for which the growth inhibition in experiment [1] was -6.31%; in experiment [2], -5.43%. In addition, in experiment [3], the viability increase was -1.27%. Moreover, the viability in experiment [4] was 101%; in experiment [5] it was 100%. Besides, the inhibition in experiment [6] is 1.35%. In addition, in experiment [7], the RAM network inhibition was 4.97%.

In the case of `CCC(C)(C(=O)NC1CCCCC1)N(C(=O)C1CCC(=O)N1)c1ccc(C)cc1` (stereo not drawn), the values for the growth inhibition in experiment [1] and in experiment [2] were 2.44% and -4.21%, respectively. For the same molecule, the viability increase in experiment [3] is -1.97%. In addition, the viability in experiment [4] is 98.7%; in experiment [5] it was 92.1%. Also, the inhibition in experiment [6] is 1.71%. Further, the RAM network inhibition in experiment [7] was 1.9%.

Turning to `O=C(CNC(=O)c1ccco1)OCC(=O)c1ccccc1`, the growth inhibition in experiment [1] was -8.55%; in experiment [2] it was 3%. The viability increase in experiment [3] is -1.3%. In addition, the viability in experiment [4] is 97.3%; in experiment [5] it was 94.3%. Further, the inhibition in experiment [6] was 0.98%. Besides, the RAM network inhibition in experiment [7] was 0.92%.

Turning to `Cc1nc2ccc3nc(NC(=O)C4COc5ccccc5O4)sc3c2s1` (stereo not drawn), the growth inhibition in experiment [1] was -10.6%; in experiment [2], 0.74%. The viability increase in experiment [3] was -4.93%. The viability in experiment [4] was 86.8%; in experiment [5], 80.6%. The inhibition in experiment [6] is 1.55%. Besides, in experiment [7], the RAM network inhibition is -0.06%.

For `CCc1cccc(OCCCCNCCOC)c1`, the growth inhibition was -2.16% in experiment [1] and -11.6% in experiment [2]. Moreover, the viability increase in experiment [3] was -0.86%. The values for the viability in experiment [4] and in experiment [5] were 89.1% and 99.3%, respectively. The inhibition in experiment [6] is 2.08%. Further, in experiment [7], the RAM network inhibition was -0.32%.

In the case of `COc1ccc(OC)c(S(=O)(=O)Nc2ccc(OCC(=O)O)cc2)c1`, the growth inhibition in experiment [1] is -9.87%; in experiment [2], -4.85%. For the same molecule, in experiment [3], the viability increase was -0.45%. For the same molecule, the viability is 98.3% in experiment [4] and 91.1% in experiment [5]. The inhibition in experiment [6] is 0.98%. Besides, in experiment [7], the RAM network inhibition is 2.71%.

With `Cc1ccc(N(C(=O)CC2NC(=O)NC2=O)C2(C(=O)NC3CCCC3)CCCCC2)cc1` (stereo not drawn), the values for the growth inhibition in experiment [1] and in experiment [2] were -9.96% and -19.7%, respectively. Besides, the viability increase in experiment [3] was -1.56%. Further, the viability is 95.2% in experiment [4] and 93.7% in experiment [5]. The inhibition in experiment [6] is -0.23%. Besides, in experiment [7], the RAM network inhibition was 3.14%.

For the molecule `CCOCCCNC(=O)c1cc2c(=O)n3cccc(C)c3nc2n1C`, the growth inhibition in experiment [1] was -19.1%; in experiment [2] it was -15.2%. Moreover, the viability increase in experiment [3] is -5.27%. Moreover, the viability in experiment [4] is 19% (active); in experiment [5] it was 24.4% (active). The inhibition in experiment [6] is 2.11%. The RAM network inhibition in experiment [7] was 2.32%.

As for `CC(=O)N1CCc2c(sc(NC(=O)C3CC3)c2-c2nc3ccccc3s2)C1`, the results for the growth inhibition in experiment [1] and in experiment [2] were 0.95% and -2.89%, respectively. Also, the viability increase in experiment [3] was -3.03%. For the same molecule, the viability is 65.4% in experiment [4] and 63.4% in experiment [5]. In addition, in experiment [6], the inhibition was 1.99%. The RAM network inhibition in experiment [7] is 4.93%.

`Cc1cccc(NC(=O)NCCN2C(=O)C3C4C=CC(C4)C3C2=O)c1` (stereo not drawn): the results for the growth inhibition in experiment [1] and in experiment [2] were -11.4% and 8.84%, respectively. For the same molecule, the viability increase in experiment [3] is -1.25%. The viability in experiment [4] was 104%; in experiment [5], 96.4%. Also, the inhibition in experiment [6] is 1.83%. Further, in experiment [7], the RAM network inhibition was 0.37%.

`CC(C)C12CN3CC(C(C)C)(CN(C1)C31C(=O)Nc3ccccc31)C2=O` (stereo not drawn): the growth inhibition is -16.5% in experiment [1] and -17.8% in experiment [2]. Moreover, the viability increase in experiment [3] is -0.6%. In addition, the viability in experiment [4] was 90.3%; in experiment [5], 101%. Further, the inhibition in experiment [6] was 1.05%. Moreover, the RAM network inhibition in experiment [7] is 3.39%.

Take `COC(=O)c1[nH]c2cc(OC)ccc2c1NC(=O)c1ccc2c(c1)OCO2`: the growth inhibition is -9.79% in experiment [1] and -13.4% in experiment [2]. In addition, the viability increase in experiment [3] is -3.43%. Besides, the viability in experiment [4] was 79.6%; in experiment [5], 81.2%. Further, in experiment [6], the inhibition is 1.74%. For the same molecule, the RAM network inhibition in experiment [7] is 1.04%.

For the molecule `CCC(C)NC(=O)C1CN(S(=O)(=O)c2ccccc2)CCN1S(=O)(=O)c1ccccc1` (stereo not drawn), the figures for the growth inhibition in experiment [1] and in experiment [2] were 10.9% and -6.21%, respectively. The viability increase in experiment [3] is -2.53%. Moreover, the values for the viability in experiment [4] and in experiment [5] were 97.3% and 92.9%, respectively. For the same molecule, the inhibition in experiment [6] was 0.14%. Moreover, the RAM network inhibition in experiment [7] is 0.57%.

For `O=C(NCCCc1ccccc1)c1ccncc1`, the figures for the growth inhibition in experiment [1] and in experiment [2] were 1.08% and 0.81%, respectively. Moreover, the viability increase in experiment [3] was -0.23%. Moreover, the viability in experiment [4] is 98.4%; in experiment [5] it was 99.4%. The inhibition in experiment [6] is 0.45%. Further, in experiment [7], the RAM network inhibition was 6.46%.

Consider `CCc1ccc(NC(=O)CN(c2ccc3c(c2)OCO3)S(=O)(=O)c2c(C)noc2C)cc1`, for which the growth inhibition in experiment [1] is -16.8%; in experiment [2] it was -11.4%. Further, in experiment [3], the viability increase was 0.12%. Moreover, the viability in experiment [4] is 85.5%; in experiment [5] it was 80.5%. Moreover, in experiment [6], the inhibition was 3.38%. Moreover, the RAM network inhibition in experiment [7] was 9.54%.

Turning to `CC(C)N(CCc1ccncc1)C(=O)Nc1ccc(Cl)c(Cl)c1`, the results for the growth inhibition in experiment [1] and in experiment [2] were -4.55% and -1.79%, respectively. The viability increase in experiment [3] was -0.23%. Moreover, the viability in experiment [4] was 81.1%; in experiment [5] it was 87.8%. The inhibition in experiment [6] was 2.42%. Besides, in experiment [7], the RAM network inhibition is 3.94%.

On to `Cc1cc(-c2ccco2)n(CC(=O)NCCCc2ccccc2)n1`, for which the growth inhibition in experiment [1] is -13.3%; in experiment [2], -2.17%. In experiment [3], the viability increase was -1.48%. Also, the viability in experiment [4] was 100%; in experiment [5] it was 97%. Besides, the inhibition in experiment [6] is 0.905%. In addition, the RAM network inhibition in experiment [7] was -0.37%.

Take `c1coc(Cn2c(SCc3nc4ccccc4[nH]3)nnc2-c2cccs2)c1`: the growth inhibition in experiment [1] is 0.98%; in experiment [2] it was 21.3%. In addition, the viability increase in experiment [3] is -1.17%. Further, the viability in experiment [4] is 93%; in experiment [5] it was 89.8%. The inhibition in experiment [6] is 3.64%. Further, the RAM network inhibition in experiment [7] was 1.24%.

As for `O=C(NC1CCCCC1)c1ccc(S(=O)(=O)N2CCOCC2)cc1`, the growth inhibition was -2.04% in experiment [1] and -2.56% in experiment [2]. Further, in experiment [3], the viability increase was 0.17%. Further, the results for the viability in experiment [4] and in experiment [5] were 104% and 101%, respectively. In experiment [6], the inhibition was 0.855%. Further, the RAM network inhibition in experiment [7] is -0.73%.

In the case of `O=C(Nc1ccc(Cl)cn1)c1cccc(F)c1`, the growth inhibition in experiment [1] was -8.65%; in experiment [2], 3.83%. The viability increase in experiment [3] was -5.84%. Moreover, the viability is 37% in experiment [4] and 33.9% in experiment [5]. The inhibition in experiment [6] was 0.27%. Further, in experiment [7], the RAM network inhibition is 1.17%.

Take `Cc1ccccc1-n1nc(-c2ccc(N)cc2)cc1N`: the growth inhibition in experiment [1] was 3.39%; in experiment [2] it was 2.1%. The viability increase in experiment [3] was -2.52%. Moreover, the viability is 101% in experiment [4] and 94.7% in experiment [5]. Also, in experiment [6], the inhibition is 0.8%. The RAM network inhibition in experiment [7] is 2.8%.

For the molecule `C=C(C)CC1N(c2cccc(OC)c2)C(=O)C2C(C(=O)O)C3C=CC21O3` (stereo not drawn), the growth inhibition in experiment [1] is -5.17%; in experiment [2], 4.84%. Also, the viability increase in experiment [3] was -1.04%. Moreover, the viability in experiment [4] is 103%; in experiment [5] it was 95.3%. The inhibition in experiment [6] was -0.415%. For the same molecule, in experiment [7], the RAM network inhibition is 5.36%.

In the case of `O=C(CCCOc1ccccc1)n1nnc2ccccc21`, the results for the growth inhibition in experiment [1] and in experiment [2] were -10.8% and -9.88%, respectively. Also, the viability increase in experiment [3] was -1.21%. The viability is 98.9% in experiment [4] and 100% in experiment [5]. Moreover, the inhibition in experiment [6] was 0.75%. In addition, the RAM network inhibition in experiment [7] is 0.05%.
